Screens from PubChem.
This is a sample that favours compounds with a hit; in the whole collection about 1.8% have one here.
Tb MetRS inh = Trypanosoma brucei MetRS inhibition; purified T. brucei MetRS, ATP depletion, Kinase-Glo luminescence; inhibition, % at 11.9 µM; 0.4% of 360,000 active; AID 624268;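 active = inhibition above a per-plate cutoff of the control wells' mean inhibition plus 3 SD, cut at about 5.5% in these data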
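Material – parasite MetRS enzyme · Medium – HEPES-MgCl2-KCl buffer plus DTT, spermine, BSA, pyrophosphatase · Reagent – ATP, methionine and E. coli bulk tRNA substrates · Times – 15 min enzyme-compound preincubation, 2 h reaction, 10 min detection, 25 °C · Measured by – luminescence of leftover ATP · Evaluation – percent inhibition relative to median high and low control wells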
PG9 binder = binds the HIV-1 gp120 antibody PG9; 0.43% of 360,000 active; inhibition, % at 6.7 µM; TR-FRET gp120-PG9 antibody binding; in the data active = inhibition above about 8.5%
Rev-erbA mod = modulators of human Rev-erb alpha DNA binding. 0.79% of 370,000 active. Rev-erbα–FITC-DNA binding, fluorescence polarization, 90 min. activity, % at 10 µM. AID 1259318. P20393;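 active = activity above about 14%, limit read from the data; passing the limit was not always enough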
Target sequence (P20393 whole entry, looked up): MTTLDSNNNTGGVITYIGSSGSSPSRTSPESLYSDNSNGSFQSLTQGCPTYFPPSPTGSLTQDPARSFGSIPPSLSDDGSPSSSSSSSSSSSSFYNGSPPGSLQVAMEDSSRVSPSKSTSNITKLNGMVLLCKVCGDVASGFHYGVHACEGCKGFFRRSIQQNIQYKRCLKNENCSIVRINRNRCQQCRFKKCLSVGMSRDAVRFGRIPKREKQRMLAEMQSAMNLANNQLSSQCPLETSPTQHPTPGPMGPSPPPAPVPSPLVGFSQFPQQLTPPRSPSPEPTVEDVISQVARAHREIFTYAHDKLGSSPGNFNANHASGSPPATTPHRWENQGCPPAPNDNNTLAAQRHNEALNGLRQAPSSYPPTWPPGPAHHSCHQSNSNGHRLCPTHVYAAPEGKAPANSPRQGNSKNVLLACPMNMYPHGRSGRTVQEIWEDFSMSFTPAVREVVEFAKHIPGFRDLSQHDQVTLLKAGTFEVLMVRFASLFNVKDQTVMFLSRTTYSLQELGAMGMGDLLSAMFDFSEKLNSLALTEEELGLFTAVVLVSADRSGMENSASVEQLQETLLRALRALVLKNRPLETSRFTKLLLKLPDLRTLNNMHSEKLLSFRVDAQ
Rin1-Abl PPI inh = human Rin1-Abl interaction inhibition | P00519+Q13671 | TR-FRET Rin1/Abl binding, biochemical | inhibition, % at 7.35 µM | 0.4% of 360,000 active; in the data active = inhibition above about 5%, passing the limit was not always enough
TbMetRS confirm = Trypanosoma brucei MetRS inhibition confirmed | inhibition, % at 11.9 µM | AID 624412 | 93% of 1,400 active | shares compounds with Tb MetRS inh | T. brucei MetRS enzyme, luminescence (ATP depletion); in the data active = inhibition above about 7%
Jurkat tox = kills Jurkat cells in T. brucei MetRS counterscreen | shares compounds with Tb MetRS inh | Jurkat cells viability, ATP luminescence | inhibition, % at 8.3 µM | 12% of 1,400 active; in the data active = inhibition above about 15%
TbMetRS FP orth = inhibits T. brucei methionyl tRNA synthetase in orthogonal FP test; shares compounds with Tb MetRS inh; purified T. brucei MetRS, fluorescence polarization; inhibition, % at 11.9 µM; 44% of 1,400 active; AID 651607; in the data active = inhibition above about 17%
Hits are given with their value; 0 = inactive; - = not tested or not shown.

SMILES	Tb MetRS inh	PG9 binder	Rev-erbA mod	Rin1-Abl PPI inh	TbMetRS confirm	Jurkat tox	TbMetRS FP orth
O=C(CSc1nnc2c(n1)[nH]c1ccccc12)NCc1ccco1	8.3	0	0	0	13.7	0	0
Cc1nc(CS(=O)(=O)c2ccccc2)cc(Sc2ccc(Cl)cc2Cl)n1	0	0	0	0	-	-	-
CCc1ccc(C(=O)NNc2ccc(Cl)cc2)cc1	0	0	0	0	-	-	-
CCOc1cccc(CN2CCCC(C(=O)c3cc(Cl)ccc3OC)C2)c1O (configuration not stated)	0	0	0	0	-	-	-
CC[C@@H]1OC(=O)C[C@@H](O)[C@H](C)[C@@H](O[C@@H]2O[C@H](C)[C@@H](O)[C@H](N(C)C)[C@H]2O)[C@@H](CCN2C[C@H](C)C[C@H](C)C2)C[C@@H](C)C(=O)/C=C/C(C)=C\[C@@H]1CO[C@@H]1O[C@H](C)[C@@H](O)[C@@H](OC)[C@H]1OC	-	-	0	-	-	-	-
CCc1cc(Cl)c(OC)c(C(=O)NC[C@H]2CCCN2CC)c1O	-	-	0	-	-	-	-
C=CCOC(=O)C(CO)NC(=O)CCCC(=O)O (configuration not stated)	-	-	0	-	-	-	-
COc1ccc(C(C)=O)cc1CSc1nc2cc(C(=O)O)ccc2c(=O)n1Cc1ccccc1	0	0	0	0	-	-	-
COc1ccc(OC)c(S(=O)(=O)Nc2ccc(C(=O)Nc3cc(C)on3)cc2)c1	-	-	0	-	-	-	-
CC(C)(C)CCNc1nc(-c2ccccn2)nnc1-c1ccccc1	-	-	0	-	-	-	-
CCOC(=O)CNC(=O)C1CCCc2c1[nH]c1ccc(Cl)cc21 (configuration not stated)	12.2	0	0	0	19.9	0	0
O=C(NNc1cc(Cl)cc(Cl)c1)c1cccs1	25	0	0	0	56	0	30
CCOC(=O)c1cc2sccc2n1CC(=O)N1CCCc2ccccc21	0	0	0	0	-	-	-
CN1C(=O)C(=O)N2C(=C[C@]3(c4c[nH]c5ccccc45)c4ccccc4N[C@H]23)C1=O	-	-	0	-	-	-	-
CN(C(=O)c1ccc(NC(=O)Cc2ccc(NC(=O)C3CCN(C(=O)CCc4ccccc4)CC3)cc2)cc1)C1CCCC1	0	0	0	0	-	-	-
O=S(=O)(CS(=O)(=O)c1ccc(Br)cc1)c1ccc(Br)cc1	-	0	0	-	-	-	-
CCc1cccc(NC(=O)CCCSc2nc3ccccc3[nH]2)c1	26	0	0	0	44	0	17
CCS(=O)c1ccccc1C(=O)OCC(=O)Nc1ccc2ccccc2c1 (configuration not stated)	0	0	0	0	-	-	-
CCSc1nsc(NC(=O)Nc2ccccc2F)n1	7.0	0	0	0	12.7	0	0
C=CCn1c(SCC(=O)Nc2ccc(O)cc2)nc2sc(C)c(C)c2c1=O	0	0	0	0	-	-	-
Clc1ccc(OCCOc2ccc(Br)nc2Br)c(Cl)c1	-	-	0	-	-	-	-
Cc1nnc(NC(=O)CSc2nnc3c(n2)[nH]c2ccc(Br)cc23)s1	11.7	0	0	0	63.3	0	54.2
C=CCc1cccc(CNc2nc3ccccc3n2C(C)C)c1O	6.7	0	0	0	10.8	0	0
O=C(NN1C(=O)/C(=C/c2ccc(O)cc2)SC1=S)c1ccccc1O	44	0	0	0	58	0	33
CCC[C@H]1[C@@H](NCc2ccccc2)CC[C@@]23CCCN2C(=O)CCC[C@@H]13	-	-	0	-	-	-	-
SMILES	Tb MetRS inh	PG9 binder	Rev-erbA mod	Rin1-Abl PPI inh	TbMetRS confirm	Jurkat tox	TbMetRS FP orth
Cc1ccc(C2CC2C(=O)NNC(=S)Nc2ccc(Cl)cc2)cc1 (configuration not stated)	39	0	0	0	67	0	38
Cn1c(CSc2nc3ccc(Br)cc3[nH]2)nc2ccccc21	11.6	0	0	0	17.9	0	0
N#Cc1ccccc1CSc1nc2ncc(Br)cc2[nH]1	8.3	0	0	0	36.7	0	17.1
COc1ccc(-n2c(COc3ccc(Cl)cc3)nnc2SCc2nc3ccccc3[nH]2)cc1	-	-	0	-	-	-	-
CN(C)c1cccc2c(S(=O)(=O)NCC3CCN(C(=O)C(=O)c4cc5ccccc5o4)CC3)cccc12	-	0	0	-	-	-	-
O=C(Cc1cccs1)NCc1cc(Cl)cc(Cl)c1	56	0	0	0	73	0	44
